From ChEMBL document CHEMBL1140944, “A new class of vitamin D analogues that induce structural rearrangement of the ligand-binding pocket of the receptor” (J Med Chem, 2009)
Residue numbers refer to the chain shown, from its start. Active and inactive are the calls of the source. The calls are words filed in the database; no cut-off is given here.

Columns and labels:
HEK293 [1] = assay: Inhibition of 1,25-(OH)2D3-induced CYP24A1 mRNA expression in HEK293 cells at 10^-6 M after 24 hrs by quantitative real time PCR; format: functional, cell-based; conditions: Homo sapiens
Summary of the method: (§1)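 HEK293 cells were treated for 24 h with 10^-6 M compound, without (12) or with (15) 10^-8 M 1,25-(OH)₂D₃. CYP24A1 mRNA was measured by quantitative real-time RT-PCR and normalized to actin mRNA; mean ± SD of triplicates.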

[2] = molecular target: T1, Vitamin D3 receptor (Homo sapiens) (UniProt P11473); assay: Agonist activity at full length human VDR expressed in HEK293 cells overexpressing mouse osteopontin vitamin D-responsive element assessed as transcriptional activation after 16 hrs by dual luciferase reporter gene assay; format: functional, cell-based
T1 sequence (whole entry): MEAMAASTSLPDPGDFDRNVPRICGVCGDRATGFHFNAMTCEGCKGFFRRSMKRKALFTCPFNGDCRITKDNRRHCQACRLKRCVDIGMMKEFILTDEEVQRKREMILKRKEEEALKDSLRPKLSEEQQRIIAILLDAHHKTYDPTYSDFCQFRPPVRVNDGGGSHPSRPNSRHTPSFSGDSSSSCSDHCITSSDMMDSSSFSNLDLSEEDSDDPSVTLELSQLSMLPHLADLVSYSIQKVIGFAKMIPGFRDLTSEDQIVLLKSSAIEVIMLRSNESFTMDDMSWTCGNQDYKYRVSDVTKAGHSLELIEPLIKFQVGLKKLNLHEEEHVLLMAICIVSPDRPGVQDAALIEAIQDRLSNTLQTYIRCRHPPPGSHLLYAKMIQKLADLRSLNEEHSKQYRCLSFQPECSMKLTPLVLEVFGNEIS

[3] = molecular target: T1, Vitamin D3 receptor (Homo sapiens); assay: Antagonist activity at full length human VDR expressed in HEK293 cells overexpressing mouse osteopontin vitamin D-responsive element assessed as inhibition of 1,25-(OH)2D3-induced transcriptional activation after 16 hrs by dual luciferase reporter gene assay; format: functional, cell-based
Vitamin D3 receptor = molecular target: T2, Vitamin D3 receptor (Bos taurus, UniProt Q28037); assay: Displacement of [3H]1,25-(OH)2D3 from bovine thymus vitamin D receptor
T2 sequence (Q28037 whole entry): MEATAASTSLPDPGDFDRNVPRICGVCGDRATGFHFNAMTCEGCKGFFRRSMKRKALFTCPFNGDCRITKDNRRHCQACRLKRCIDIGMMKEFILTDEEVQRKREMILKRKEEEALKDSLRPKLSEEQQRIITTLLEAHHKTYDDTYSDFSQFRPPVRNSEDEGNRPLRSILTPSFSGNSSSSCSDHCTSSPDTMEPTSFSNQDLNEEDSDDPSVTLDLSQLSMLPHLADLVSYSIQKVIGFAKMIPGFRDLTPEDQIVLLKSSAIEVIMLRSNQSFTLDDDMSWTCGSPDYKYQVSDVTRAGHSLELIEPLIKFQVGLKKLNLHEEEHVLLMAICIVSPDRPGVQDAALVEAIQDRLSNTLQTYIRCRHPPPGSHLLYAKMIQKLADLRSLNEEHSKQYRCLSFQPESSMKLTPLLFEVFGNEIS
Summary of the method: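 Bovine thymus VDR was dissolved in 0.05 M phosphate buffer, pH 7.4, with 0.3 M KCl and 5 mM DTT. Free ligand was removed with dextran-coated charcoal (20 min, 4 °C) and supernatant radioactivity counted. Nonspecific binding was subtracted; EC₅₀ came from dose-response curves; duplicate.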

HL-60 [4] = assay: Induction of cell differentiation in human HL60 cells after 4 days by NBT reduction assay; format: functional, cell-based
Summary of the method: (§2)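 HL-60 promyelocytic leukemia cells were plated at 2 × 10⁵ cells/plate in Eagle's modified medium. Compound was added at 10^-6, 10^-7 or 10^-8 M for 4 days. Differentiation was scored by nitro blue tetrazolium reduction.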

[5] = molecular target: T1, Vitamin D3 receptor (Homo sapiens); assay: Antagonist activity at full length human VDR expressed in african green monkey Cos7 cells overexpressing mouse osteopontin vitamin D-responsive element assessed as inhibition of 1,25-(OH)2D3-induced transcriptional activation after 16 hrs by dual luciferase reporter gene assay; format: functional, cell-based; conditions: COS-7
Summary of the method: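 Cos7 cells were transfected with full-length hVDR, the SPPx3-TK-Luc osteopontin VDRE reporter and pRL-CMV. Test ligands were given together with 10^-9 M 1,25-(OH)₂D₃ for 16 h. Dual luciferase signal was normalized to the sea pansy control, with activity at 10^-8 M 1,25-(OH)₂D₃ set as 1; triplicate.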

[6] = system: T3, Vitamin D3 receptor (Homo sapiens), P11473 [H305A]; assay: Agonist activity at full length human VDR H305A mutant expressed in african green monkey COS7 cells overexpressing mouse osteopontin vitamin D-responsive element assessed as transcriptional activation at 10^-6 M after 16 hrs by dual luciferase reporter gene assay; format: functional, cell-based; conditions: COS-7
T3 sequence (whole entry): T1 sequence (whole entry) with H305A
Summary of the method: (§3)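 COS-7 cells in DMEM with 5% FBS, seeded at 2 × 10⁴ per well. After 24 h they were lipofected with the mutant hVDR plasmid (pCMX-hVDR), the SPPx3-TK-Luc reporter (three mouse osteopontin VDREs) and the pRL-CMV control. After 8 h, ligand was added at 10^-6 M, or ethanol vehicle, for 16 h. Firefly luciferase was normalized to the internal control; triplicate.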

[7] = system: T4, Vitamin D3 receptor (Homo sapiens), P11473 [H397A]; assay: Agonist activity at full length human VDR H397A mutant expressed in african green monkey COS7 cells overexpressing mouse osteopontin vitamin D-responsive element assessed as transcriptional activation at 10^-6 M after 16 hrs by dual luciferase reporter gene assay; format: functional, cell-based; conditions: COS-7; summary of the method: as §3
T4 sequence (whole entry): T1 sequence (whole entry) with H397A

HL-60 [8] = assay: Inhibition of 1,25-(OH)2D3-induced differentiation in human HL60 cells after 4 days by NBT reduction assay
[9] = molecular target: T1, Vitamin D3 receptor (Homo sapiens); assay: Antagonist activity at human VDR expressed in african green monkey COS7 cells overexpressing GAL4 response element assessed as SRC1 peptide recruitment by mammalian two hybrid assay; format: functional, cell-based; conditions: COS-7
[10] = molecular target: T1, Vitamin D3 receptor (Homo sapiens); assay: Antagonist activity at human VDR expressed in african green monkey COS7 cells overexpressing GAL4 response element assessed as RXRalpha recruitment by mammalian two hybrid assay; format: functional, cell-based; conditions: COS-7
HL-60 [11] = assay: Inhibition of 1,25-(OH)2D3-induced cell differentiation in human HL60 cells after 4 days by NBT reduction assay; format: functional, cell-based; summary of the method: as §2
HEK293 [12] = assay: Inhibition of 1,25-(OH)2D3-induced CYP24A1 mRNA expression in HEK293 cells after 24 hrs by real time PCR; format: functional, cell-based; conditions: Homo sapiens
Summary of the method: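 HEK293 cells were exposed to the indicated compound concentrations for 24 h. CYP24A1 mRNA was quantified by real-time RT-PCR against actin; triplicate.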

HL-60 [13] = assay: Inhibition of 1,25-(OH)2D3-induced cell differentiation in human HL60 cells assessed as morphological changes at 10^-6 M by Wright-Geimsa staining; format: functional, cell-based
Summary of the method: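 HL-60 cells were stained with Wright-Giemsa and their morphology examined by light microscopy.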

[14] = molecular target: T1, Vitamin D3 receptor (Homo sapiens); assay: Agonist activity at human VDR expressed in african green monkey COS7 cells overexpressing GAL4 response element assessed as RXRalpha recruitment by mammalian two hybrid assay; format: functional, cell-based; conditions: COS-7
HEK293 [15] = assay: Induction of CYP24A1 mRNA expression in HEK293 cells at 10^-6 M after 24 hrs by quantitative real time PCR; format: functional, cell-based; conditions: Homo sapiens; summary of the method: as §1
[16] = molecular target: T1, Vitamin D3 receptor (Homo sapiens); assay: Agonist activity at full length human VDR expressed in african green monkey Cos7 cells overexpressing mouse osteopontin vitamin D-responsive element assessed as transcriptional activation after 16 hrs by dual luciferase reporter gene assay; format: functional, cell-based; conditions: COS-7
Summary of the method: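 COS-7 cells in DMEM with 5% FBS were lipofected with full-length pCMX-hVDR, the SPPx3-TK-Luc osteopontin VDRE reporter and pRL-CMV. After 8 h, ligand or ethanol vehicle was added for 16 h. Dual luciferase read-out was normalized to the internal control. Activity at 10^-8 M 1,25-(OH)₂D₃ was set as 1; triplicate.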

[17] = molecular target: T1, Vitamin D3 receptor (Homo sapiens); assay: Agonist activity at human VDR expressed in african green monkey COS7 cells overexpressing GAL4 response element assessed as SRC1 peptide recruitment by mammalian two hybrid assay; format: functional, cell-based; conditions: COS-7

Structure (SMILES)	Activity (HEK293 [1])	Activity [2]	Activity [3]	EC50 (Vitamin D3 receptor) [nM]	Activity (HL-60 [4])	Activity [5]	other results
C=C1/C(=C\C=C2/CCC[C@]3(C)[C@@H]([C@H](C)[C@@H](CCCC)C[C@H](O)C(C)C)CC[C@@H]23)C[C@@H](O)C[C@@H]1O	Active	Dose-dependent effect	Dose-dependent effect	3.8	inactive	Dose-dependent effect	–
C=C1/C(=C\C=C2/CCC[C@]3(C)[C@@H]([C@H](C)[C@H](CCCC)C[C@@H](O)C(C)C)CC[C@@H]23)C[C@@H](O)C[C@@H]1O	–	–	–	16	inactive	–	–
C=C1/C(=C\C=C2/CCC[C@]3(C)[C@@H]([C@H](C)[C@H](CCCC)C[C@H](O)C(C)C)CC[C@@H]23)C[C@@H](O)C[C@@H]1O	Active	Dose-dependent effect	Dose-dependent effect	3.4	inactive	Dose-dependent effect	Activity [6]: Active
C=C1/C(=C\C=C2/CCC[C@]3(C)[C@@H]([C@H](C)[C@@H](CCCC)C[C@@H](O)C(C)C)CC[C@@H]23)C[C@@H](O)C[C@@H]1O	–	–	–	20	–	–	–
C=C1/C(=C\C=C2/CCC[C@]3(C)[C@@H]([C@@H](C)[C@@H](CCO)CCCC)CC[C@@H]23)C[C@@H](O)C[C@@H]1O	Active	Dose-dependent effect	Dose-dependent effect	20	inactive	Dose-dependent effect	Activity [7]: Active
C=C1/C(=C\C=C2/CCC[C@]3(C)[C@@H]([C@H](C)[C@H](CCO)CCCC)CC[C@@H]23)C[C@@H](O)C[C@@H]1O	Active	Dose-dependent effect	Dose-dependent effect	1.2	inactive	Dose-dependent effect	Activity (HL-60 [8]): Active; Activity [9]: Active; Activity [10]: Active; Activity (HL-60 [11]): Active; Activity (HEK293 [12]): Dose-dependent effect; Activity (HL-60 [13]): Active
C=C1/C(=C\C=C2/CCC[C@]3(C)[C@@H]([C@H](C)CCCC(C)(C)O)CC[C@@H]23)C[C@@H](O)C[C@@H]1O	–	–	–	–	Active	–	Activity (HL-60 [13]): Active
C=C1/C(=C\C=C2/CCC[C@]3(C)[C@@H]([C@H](C)[C@@H](CCO)CCCC)CC[C@@H]23)C[C@@H](O)C[C@@H]1O	–	–	–	11	inactive	–	–
C=C1/C(=C\C=C2/CCC[C@]3(C)[C@@H]([C@@H](C)[C@H](CCO)CCCC)CC[C@@H]23)C[C@@H](O)C[C@@H]1O	–	–	–	2	Active	–	Activity [14]: Active; Activity (HEK293 [15]): Active; Activity [16]: Active; Activity [17]: Active
